# ChEMBL document CHEMBL1138201, “Development and characterization of biphenylsulfonamides as novel inhibitors of bone resorption” (J Med Chem, 2006)
# Active and inactive are the calls of the source. The rule behind the calls is not given here.
# What was measured:
# [1] = system: J774; test: Inhibition of mouse J774 cell survival by alamar blue viability assay; format: functional, cell-based
# In short: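 J774 cells were seeded at 10⁴ per well in […] with 10% FCS and penicillin/streptomycin and grown overnight. Compounds were then added for 48 h. Alamar Blue was added for a further 3 h and viability was read as fluorescence (ex 530, em 590 nm). There were at least three independent experiments, n = 5 each, and IC₅₀ was fitted.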
# [2] = species: Homo sapiens; test: Inhibition of TNF-alpha-activated NF-kappaB
# [3] = species: Homo sapiens; test: Inhibition of RANKL-activated NF-kappaB
# [4] = system: Osteoclast; test: Inhibition of mouse osteoclast survival; format: functional, cell-based
# In short: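 Mouse bone marrow from femora and tibiae was grown 3 days with 100 ng/mL M-CSF. Adherent cells were seeded on dentine slices (4 × 10⁴ cells/mL) with 100 ng/mL RANKL and 25 ng/mL M-CSF for 7 days. Compounds were present for 72 h from day 4. TRAcP-positive cells with ≥3 nuclei were counted as % of vehicle. Three experiments, n = 5 each.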
# [5] = system: Mus musculus; test: Inhibition of ovariectomy-induced bone loss in C57/BL6 mouse at 5 mg/kg/day, ip; format: functional, organism-based
# In short: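 Nine-week-old female C57/BL6 mice were ovariectomized or sham-operated. Starting 2 days after surgery, they received 5 (mg/kg)/day intraperitoneally in corn oil for 21 days; controls received oil alone. The study ended on day 23. Bone at the right tibial metaphysis was measured by µCT at 5 µm resolution over 200 slices distal to the growth plate. Results are % change from sham, ±SEM, n = 6.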
# [6] = system: Osteoclast; test: Apoptosis of osteoclast at 5 to 20 uM; format: functional, cell-based; conditions: Homo sapiens
# [7] = system: Macrophage; test: Apoptosis of macrophage at 5 to 20 uM; format: functional, cell-based; conditions: Homo sapiens
# [8] = system: Osteoblast; test: Effect on apoptosis of osteoblast; format: functional, cell-based; conditions: Homo sapiens
# [9] = system: Hepatocyte; test: Effect on apoptosis of hepatocyte; format: functional, cell-based; conditions: Homo sapiens
Compound,IC50 [1] [µM],further results
CN(C)c1ccc(-c2ccc(S(=O)(=O)NCCCCCO)cc2)cc1,32,
N#Cc1ccc(-c2ccc(S(=O)(=O)NCCCCCO)cc2)cc1,12,
O=S(=O)(NCCCCO)c1ccc(-c2ccc(C(F)(F)F)cc2)c(F)c1,5.5,
O=S(=O)(NCCCCO)c1ccc(-c2ccccc2I)cc1,5.5,
O=S(=O)(NCCCCO)c1ccccc1-c1ccc(F)cc1,> 50,
O=S(=O)(NCCCCCO)c1ccc(-c2ccc(Br)cc2)cc1,9,
O=S(=O)(NCCCCO)c1ccc(-c2ccc(F)cc2)cc1,8,
O=[N+]([O-])c1ccccc1-c1ccc(S(=O)(=O)NCCCCO)cc1,2,
O=S(=O)(NCCCCCO)c1ccc(-c2ccccc2)cc1,18,
Cc1cc(S(=O)(=O)NCCCCO)ccc1-c1ccc(F)cc1F,0.8,Activity [2]: Active; Activity [3]: Active; IC50 [4]: 0.15 µM; Activity [5]: Active
O=S(=O)(NCCCCCO)c1ccc(-c2ccc(F)cc2F)cc1,4.5,
O=S(=O)(NCCCO)c1ccc(-c2ccccc2)cc1,> 50,
O=S(=O)(NCCCCO)c1ccc(-c2ccc(Br)cc2)cc1,8,
Cc1cc(S(=O)(=O)NCCCCO)ccc1-c1ccc(F)cc1,2.5,
O=S(=O)(NCCCCCO)c1ccc(-c2ccc(Cl)cc2Cl)cc1,2.5,
O=S(=O)(NCCCCCO)c1ccc(-c2ccc(F)c(F)c2)cc1,16,
O=S(=O)(NCCCCO)c1ccc(-c2ccccc2)cc1,18,Activity [2]: Active; Activity [3]: Active; IC50 [4]: 8 µM
O=S(=O)(NCCCCO)c1ccc(-c2ccc(F)cc2F)c(C(F)(F)F)c1,0.7,
O=S(=O)(NCCCCCO)c1ccc(-c2ccc(C(F)(F)F)cc2C(F)(F)F)cc1,2,
COc1ccccc1-c1ccc(S(=O)(=O)NCCCCCO)cc1,31,

Compound,IC50 [1] [µM],further results
O=C(OCCCCO)c1ccc(-c2ccccc2)cc1,,Activity [2]: Active; Activity [3]: Active; IC50 [4]: 9 µM; Activity [6]: Active; Activity [7]: Active; IC50 [8]: > 100 µM; IC50 [9]: > 200 µM
O=S(=O)(NCCCCO)c1ccc(-c2ccc(OC(F)(F)F)cc2)cc1,8,
O=S(=O)(NCCCCO)c1ccc(-c2ccc(C(F)(F)F)cc2)cc1F,5,
CSc1ccc(-c2ccc(S(=O)(=O)NCCCCO)cc2)cc1,35,
Cc1ccc(-c2ccc(S(=O)(=O)NCCCCCO)cc2)cc1,13,
O=S(=O)(NCCCCO)c1ccc(-c2ccccc2)cc1C(F)(F)F,4.5,
O=S(=O)(NCCCCO)c1cccc(-c2ccc(C(F)(F)F)cc2)c1,> 50,
O=S(=O)(NCCCCO)c1ccc(-c2ccc(C(F)(F)F)cc2)cc1,5,
Nc1ccccc1-c1ccc(S(=O)(=O)NCCCCO)cc1,24,
O=S(=O)(NCCCCCCO)c1ccc(-c2ccccc2)cc1,13,
O=S(=O)(NCCCCO)c1ccc(-c2ccccc2C(F)(F)F)cc1,6,
O=S(=O)(NCCCCCO)c1ccc(-c2ccc(-c3ccccc3)cc2)cc1,33,
O=S(=O)(NCCCCO)c1ccc(-c2ccc(Br)cc2F)cc1,3,
Cc1cccc(-c2ccc(S(=O)(=O)NCCCCO)cc2)c1,28,
O=S(=O)(NCCCCCO)c1ccc(-c2ccc(O)cc2)cc1,21,
O=C(O)c1ccc(-c2ccc(S(=O)(=O)NCCCCCO)cc2)cc1,33,
CC(=O)c1ccc(-c2ccc(S(=O)(=O)NCCCCCO)cc2)cc1,11,
O=[N+]([O-])c1cccc(-c2ccc(S(=O)(=O)NCCCCO)cc2)c1,33,
COc1cc(S(=O)(=O)NCCCCCO)ccc1-c1ccc(F)cc1F,33,
